Reference: ChEMBL document CHEMBL1121934, “2,3-dihydro and carbocyclic analogues of tryptamines: interaction with serotonin receptors” (J Med Chem, 1982)

Biological target: 5-hydroxytryptamine receptor 2B (Rattus norvegicus, UniProt P30994)
Assay: The binding affinity to 5-hydroxytryptamine 2B receptor of rat fundus
Conditions: read-out: pA2 (converted)
Method in brief: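 Isolated rat stomach fundus strip preparation. After a 1-h equilibration, 5-HT oxalate dose-response curves (9–11 increasing concentrations) were run without and with 4–5 increasing concentrations of test compound. Apparent affinity was expressed as pA2 by Arunlakshana–Schild analysis, with linear regression giving both pA2 and Schild plot slope.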

Chain of 5-hydroxytryptamine receptor 2B (P30994 whole entry): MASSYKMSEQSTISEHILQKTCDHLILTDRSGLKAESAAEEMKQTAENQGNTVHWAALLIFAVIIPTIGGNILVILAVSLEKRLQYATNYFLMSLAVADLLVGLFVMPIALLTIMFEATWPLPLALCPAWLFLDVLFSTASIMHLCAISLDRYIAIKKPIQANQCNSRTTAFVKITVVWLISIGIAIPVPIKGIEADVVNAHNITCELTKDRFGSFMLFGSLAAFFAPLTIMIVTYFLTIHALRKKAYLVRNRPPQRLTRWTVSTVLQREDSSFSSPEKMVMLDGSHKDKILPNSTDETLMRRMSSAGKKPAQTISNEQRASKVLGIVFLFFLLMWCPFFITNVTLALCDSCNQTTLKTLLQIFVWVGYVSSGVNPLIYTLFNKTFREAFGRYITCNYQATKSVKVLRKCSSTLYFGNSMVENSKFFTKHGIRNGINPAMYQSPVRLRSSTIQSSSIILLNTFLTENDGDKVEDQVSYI

Question: CNCCc1c[nH]c2ccccc12 was tested. Which Kb did it give?
Answer: 1.07 µM

Question: Which Kb does the source give for NC1CCc2ccccc2C1 (stereo not drawn) here?
Answer: 2.45 µM

Question: CN(C)CCC1CCc2ccccc21 (racemic) was tested. Which Kb did it give?
Answer: 4.57 µM

Question: CN(C)CCNc1ccccc1 was tested. Which Kb did it give?
Answer: 0.955 µM

Question: With CNCCC1CCc2ccccc21 (stereo in doubt; 4d) as the compound, how does the Kb read?
Answer: 2.19 µM

Question: How did the Kb turn out when NCCC1CCc2ccccc21 (racemic) was run?
Answer: 2.51 µM

Question: How did the Kb turn out when CNCCC1CCc2ccccc21 (racemic) was run?
Answer: 4.27 µM

Question: For CN(C)CCC1=CCc2ccccc21, which Kb is on record?
Answer: 2.09 µM

Question: Which Kb does the source give for COc1ccc2c(c1)C(CCN(C)C)CN2 (racemic) here?
Answer: 0.182 µM

Question: Which Kb does the source give for CN(C)CCC(=O)c1ccccc1 here?
Answer: 4.79 µM

Question: With NCCc1c[nH]c2ccccc12 [TRYPTAMINE] as the compound, how does the Kb read?
Answer: 0.537 µM

Question: With CN(C)CCC1CNc2ccccc21 (racemic) as the compound, how does the Kb read?
Answer: 2.09 µM

Question: With CN(C)CCCc1ccccc1 as the compound, how does the Kb read?
Answer: 8.13 µM
